Data set [1] concerns HCC827. In words: Cytotoxicity against erlotinib-sensitive human HCC827A cells assessed as cell viability at 1 uM after 72 hrs by MTT assay. The note with it: HCC827, 72 h, read-out: Activity. It is filed as functional. The method in brief:
(§1)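 Colorimetric tetrazolium viability assay with erlotinib at 1 μM; % viability reported, n = 3.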

The subject of data set [2] is HCC827. Nature of the data set: Cytotoxicity against erlotinib-resistant human HCC827B cells assessed as cell viability at 1 uM after 72 hrs by MTT assay. Format: functional. The note with it: HCC827, 72 h, read-out: Activity. In outline: as §1
The test system of a further data set is TAMH. In words: Cytotoxicity against TAMH assessed as reduction in cell viability after 24 hrs by cell titer glo based luminescence assay. Particulars: Mus musculus. The method in brief: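 TAMH (TGFα-transformed murine hepatocytes; stable, nontumorigenic, metabolically competent line) exposed to compound for 24 h; IC50 from viability.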
Data set [3] deals with Hepatocyte growth factor receptor (Homo sapiens) (UniProt P08581). Nature of the data set: Inhibition of MET phosphorylation at Y1234/1235 in mitochondria isolated from erlotinib-resistant human HCC827B cells at 4 uM after 1 to 1.5 hrs by immunoblot analysis. In outline: (§2)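 Whole HCC827B cells, or mitochondria first purified from them, were treated separately with 4 μM compound for 1 and 1.5 h, then immunoblotted for p-MET Y1234/1235. Each lane held 10 μg protein; loading controls were SDHA for mitochondria and actin for whole cells.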
Sequence of Hepatocyte growth factor receptor (Homo sapiens) (P08581 whole entry): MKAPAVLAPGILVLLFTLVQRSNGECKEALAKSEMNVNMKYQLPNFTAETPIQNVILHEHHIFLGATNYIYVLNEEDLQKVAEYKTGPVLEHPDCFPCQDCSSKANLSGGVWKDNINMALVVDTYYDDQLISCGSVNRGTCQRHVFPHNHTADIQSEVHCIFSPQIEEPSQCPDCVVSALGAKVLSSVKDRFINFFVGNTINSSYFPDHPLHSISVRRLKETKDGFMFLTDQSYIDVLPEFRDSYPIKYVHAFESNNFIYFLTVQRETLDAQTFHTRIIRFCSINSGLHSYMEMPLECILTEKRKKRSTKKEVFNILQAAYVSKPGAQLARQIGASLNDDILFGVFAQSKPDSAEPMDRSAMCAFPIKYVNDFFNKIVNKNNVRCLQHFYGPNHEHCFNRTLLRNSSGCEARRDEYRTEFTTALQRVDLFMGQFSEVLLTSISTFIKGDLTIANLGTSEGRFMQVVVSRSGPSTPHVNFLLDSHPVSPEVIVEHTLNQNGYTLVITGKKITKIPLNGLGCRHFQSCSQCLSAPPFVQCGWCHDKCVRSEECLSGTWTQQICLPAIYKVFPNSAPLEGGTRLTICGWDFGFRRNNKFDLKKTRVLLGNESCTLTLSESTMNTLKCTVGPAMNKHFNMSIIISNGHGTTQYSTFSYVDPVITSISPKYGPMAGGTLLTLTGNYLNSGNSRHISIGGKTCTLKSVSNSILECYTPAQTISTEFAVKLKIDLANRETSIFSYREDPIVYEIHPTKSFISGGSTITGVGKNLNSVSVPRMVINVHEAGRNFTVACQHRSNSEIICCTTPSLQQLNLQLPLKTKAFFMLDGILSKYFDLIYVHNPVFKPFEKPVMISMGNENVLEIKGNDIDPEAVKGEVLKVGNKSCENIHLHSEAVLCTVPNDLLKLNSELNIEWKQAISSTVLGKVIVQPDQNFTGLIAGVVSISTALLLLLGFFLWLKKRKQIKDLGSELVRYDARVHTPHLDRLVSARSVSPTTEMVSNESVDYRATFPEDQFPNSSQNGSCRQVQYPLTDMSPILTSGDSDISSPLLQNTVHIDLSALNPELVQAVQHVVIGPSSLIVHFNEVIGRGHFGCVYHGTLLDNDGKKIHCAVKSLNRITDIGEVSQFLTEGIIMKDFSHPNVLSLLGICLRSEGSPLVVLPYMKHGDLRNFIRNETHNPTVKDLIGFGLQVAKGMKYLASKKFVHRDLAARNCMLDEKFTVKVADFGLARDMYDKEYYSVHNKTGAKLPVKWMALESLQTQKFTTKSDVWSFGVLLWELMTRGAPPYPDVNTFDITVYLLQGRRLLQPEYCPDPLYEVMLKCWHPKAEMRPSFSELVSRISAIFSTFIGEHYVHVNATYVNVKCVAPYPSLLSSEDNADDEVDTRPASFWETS

The subject of data set [4] is HCC827. Nature of the data set: Induction of apoptosis in erlotinib-resistant human HCC827B cells assessed as increase in cleaved caspase 7 level at 4 uM measured up to 60 hrs by immunoblot analysis. It is filed as functional, cell-based. In outline:
(§3)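 HCC827B cells treated with 4 μM compound; whole-cell lysates collected at 12, 24, 36, 48 and 60 h and immunoblotted for cleaved PARP and cleaved caspases 3 and 7. Control was untreated cells at 0 h; GAPDH was the loading control.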

The nature of data set [5]: Drug uptake in mitochondria of erlotinib-resistant human HCC827B cells assessed as R1 gated population at 4 uM after 1 hr by MTR staining based FACS analysis (reference value: >98%). It is filed as ADME.
Data set [6] concerns HCC827. Nature of the data set: Cytotoxicity against erlotinib-sensitive human HCC827A cells assessed as reduction in cell viability after 72 hrs by MTT assay. Format: functional, cell-based. Particulars: HCC827, 72 h. In outline: (§4)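 Colorimetric tetrazolium assay after 72 h exposure; IC50 derived from viability. Comparisons between compounds by unpaired Student's t test.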

In data set [7] the test system is HCC827. In words: Cytotoxicity against erlotinib-resistant human HCC827B cells expressing MET assessed as reduction in cell viability after 72 hrs by MTT assay. Format: functional, cell-based. The note with it: HCC827, 72 h. In outline: as §4
Data set [8] has as its system HCC827. Nature of the data set: Effect on total MET expression level in erlotinib-resistant human HCC827B cells at 4 uM after 1 to 1.5 hrs by immunoblot analysis. It is filed as ADME, cell-based. The note with it: hcc827, 4 µM.
A short description of data set [9]: Drug uptake in mitochondria of human HeLa cells at 4 uM after 3 hrs by MTR dye/Hoechst 33342 staining based confocal microscopy. It is filed as ADME. In outline: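 HeLa cells were exposed to 4 μM compound for 3 h, then stained with MitoTracker Red and Hoechst 33342 and imaged by confocal microscopy. Intrinsic compound green fluorescence (Ex 460, Em 520 nm) was compared for overlap with MTR.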

Data set [10] addresses Hepatocyte growth factor receptor (Homo sapiens) (UniProt P08581). In words: Inhibition of MET phosphorylation at Y1234/1235 in erlotinib-resistant human HCC827B cells at 4 uM after 1 to 1.5 hrs by immunoblot analysis. In outline: as §2
Data set [11] is described as follows: Drug uptake in mitochondria of erlotinib-resistant human HCC827B cells assessed as R1 gated population at 4 uM after 1 hr by FACS analysis (reference value: >98%). Format: ADME.
Data set [12] concerns HCC827. In words: Induction of apoptosis in erlotinib-resistant human HCC827B cells assessed as increase in cleaved caspase 3 level at 4 uM measured up to 60 hrs by immunoblot analysis. Format: functional, cell-based. In outline:
as §3

The target in data set [13] is Hepatocyte growth factor receptor (Homo sapiens) (UniProt P08581). In words: Inhibition of MET phosphorylation at Y1234/1235 in mitochondria isolated from compound treated erlotinib-resistant human HCC827B cells at 4 uM after 24 hrs by immunoblot analysis. In outline:
(§5)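 HCC827B cells exposed to 4 μM compound for 24 h; whole-cell lysates and mitochondria then isolated from treated cells and immunoblotted for p-MET Y1234/1235. Each lane held 10 μg protein; loading controls were actin (whole cells) and SDHA (mitochondria).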

Data set [14] shares this target. Nature of the data set: Inhibition of MET phosphorylation at Y1234/1235 in erlotinib-resistant human HCC827B cells at 4 uM after 24 hrs by immunoblot analysis. In outline: as §5
The test system of data set [15] is HCC827. In words: Induction of apoptosis in erlotinib-resistant human HCC827B cells assessed as increase in cleaved PARP level at 4 uM measured up to 60 hrs by immunoblot analysis. Format: functional, cell-based. In outline: as §3
Data set [16] in a line: Effect on total MET expression level in mitochondria isolated from erlotinib-resistant human HCC827B cells at 4 uM after 1 to 1.5 hrs by immunoblot analysis. It is filed as ADME.

The structures appear in SMILES notation. Active and inactive are the calls of the source. No cut-off for these calls is given here.

`C#Cc1cccc(Nc2ncnc3cc(OCCOC)c(OCCOC)cc23)c1` [ERLOTINIB]: the values for the viability at 1 µM in the data set on HCC827 [1] and with HCC827 [2] were 22.4% and 72.4%, respectively.
Take `Cc1[nH]c(/C=C2\C(=O)Nc3ccc(S(=O)(=O)Cc4c(Cl)cccc4Cl)cc32)c(C)c1C(=O)NCC[P+](c1ccccc1)(c1ccccc1)c1ccccc1.[Br-]`: the results for the IC50 with TAMH, with HCC827 [6] and with HCC827 [7] were 15.1 µM, 16.7 µM and 5.3 µM, respectively. The inhibition result in [3] is “inactive”. Also, the result in the data set on HCC827 [4], in the data set on HCC827 [12] and in the data set on HCC827 [15] was Active. Besides, the Drug uptake in data set [5] is on record as 95%; in data set [9], “Active”; in data set [11] it was 98%. Further, the Activity entry (in the data set with HCC827 [8]; in data set [16]) was “Non-Toxic” in each case. For the same compound, the inhibition entry in data set [10], in [13] and in data set [14] was “Active” in each case.
As for `Cc1[nH]c(/C=C2\C(=O)Nc3ccc(S(=O)(=O)Cc4c(Cl)cccc4Cl)cc32)c(C)c1C(=O)N1CCC[C@@H]1CN1CCCC1` [PHA-665752], the IC50 in the data set with TAMH worked out at 8.9 µM; in the data set on HCC827 [6] it was 15.7 µM; in the data set on HCC827 [7] it was 8.9 µM. In addition, the inhibition result in data set [3] was “inactive”. For the same compound, the result with HCC827 [4], in the data set with HCC827 [12] and with HCC827 [15] was Active. Moreover, the Drug uptake in [5] is recorded as 35%; in data set [9], “Not Active”. Further, the Activity result (in the data set on HCC827 [8]; in data set [16]) was “Non-Toxic” each time. Also, the inhibition entry in data set [10] and in data set [13] was “Active” throughout.

(Values after ChEMBL document CHEMBL4428083, “Mitochondrial-Targeting MET Kinase Inhibitor Kills Erlotinib-Resistant Lung Cancer Cells” (ACS Med Chem Lett, 2016).)
